Rows were chosen to be rich in hits. Some 4.8% of all compounds tested hit in one or more screens of this group.
APP 5UTR inh = APP translation inhibition. inhibition, % at 2 µM. actives 0.82% (n = 190,000). AID 1285. SH-SY5Y APP 5'UTR-luciferase reporter, luminescence;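 active means inhibition above a set limit, derived from the sample mean plus 3 SD, cut at about 45% in these data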
FLuc act counter = firefly luciferase counter-screen for stimulation assays. P08659. ATPlite luciferase biochemical, luminescence, 10 min; 0 = ATP-free wells, 1 = DMSO control. activation factor at 10 µM. 200,000 tested, under 10 active;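 active means luciferase activation factor, scaled between plate controls, of at least 2 with compound at 10 µM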
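Material: luciferase plus luciferin reagent, cell-free. Medium: PBS buffer for ATP. Also added: ATP substrate, dispensed from a 10.24 µM working solution in PBS. Doses: test compounds dosed from 2 mM stocks in 100% DMSO. Incubation: 10 min post-reagent at room temperature. Technique: light output (luminescence). Read-out basis: luminescence gain marking luciferase activators.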
FLuc inhib CS = Photinus pyralis luciferase inhibition counter-screen. P08659. ATPLite firefly luciferase biochemical luminescence, 10 min. inhibition, % at 10 µM. actives 1.5% (n = 200,000);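 active means inhibition above about 50% when tested at 10 µM, limit read from the data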
APP 5'UTR act = APP 5'UTR luciferase reporter activation; SH-SY5Y APP 5'UTR luciferase reporter, luminescence; zero percent = DMSO vehicle wells; actives 1% (n = 190,000); AID 1276; activation, % at 2 µM;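 active means activation above a set limit, based on mean plus 3 SD of controls, cut at about 140% in these data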
STAT1 activator = STAT1 signaling activation | actives 2.6% (n = 200,000) | activation (% of control), % at 5.5 µM | AID 932 | NIH 3T3 STAT1-luciferase reporter, IFN-gamma, luminescence; 100% = IFN-gamma alone, no compound;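 active means activation above the screen-wide mean activation plus 3 SD, cut at about 130% in these data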;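 further: raw ratio to IFN-gamma control signal so 100% means no change and 0% no light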
NF-kB expr up = raises NF-kB expression in human neuronal cells; AID 1239; fold change at 12.5 µM; NF-kB reporter expression; active compounds read high; actives 1.6% (n = 190,000); in the data active means fold change above about 3.3
* hit, by the source's call.

COCCn1c(C)cc(C(=O)CSc2nnc(C)s2)c1C was read as APP 5UTR inh -22, FLuc act counter 0.3, FLuc inhib CS 70*, APP 5'UTR act 22, STAT1 activator 64 and NF-kB expr up 1.3.
Screening COc1cc(C2Nc3ccccc3C(=O)N2c2ccc(Cl)cc2)c(Cl)cc1OCC(=O)O (configuration not stated) returned APP 5UTR inh -105, FLuc act counter 1, FLuc inhib CS -3, APP 5'UTR act 105, STAT1 activator 138* and NF-kB expr up 2.9.
Screening O=C(c1cc2ccccc2o1)N1CCCC1 returned APP 5UTR inh -10, FLuc act counter 1, FLuc inhib CS -1, APP 5'UTR act 10, STAT1 activator 104 and NF-kB expr up 1.3.
`CNC(=O)c1ccccc1NC(=O)c1c(O)c2c([nH]c1=O)CCCC2` gave APP 5UTR inh 3, FLuc act counter 0.9, FLuc inhib CS 13, APP 5'UTR act -3, STAT1 activator 106 and NF-kB expr up 0.84.
Screening CCCn1c(C)cc(C(=O)COC(=O)c2nccnc2N)c1C returned APP 5UTR inh -134, FLuc act counter 0.2, FLuc inhib CS 78*, APP 5'UTR act 134, STAT1 activator 70 and NF-kB expr up 2.1.
O=C(OC1CCCCC1)c1ccc(NC(=O)C2CCCCC2)cc1 was read as APP 5UTR inh 2, FLuc act counter 1, FLuc inhib CS -4, APP 5'UTR act -2, STAT1 activator 102 and NF-kB expr up 0.81.
Screening CS(=O)(=O)c1nc(-c2ccc(Br)cc2)cc(-c2ccccc2)c1C#N returned APP 5UTR inh 2, FLuc act counter 1.1, FLuc inhib CS -7, APP 5'UTR act -2, STAT1 activator 102 and NF-kB expr up 0.96.
`CCOC(=O)N/N=C\c1cccc(OC)c1` gave APP 5UTR inh -18, FLuc act counter 0.9, FLuc inhib CS 9, APP 5'UTR act 18, STAT1 activator 109 and NF-kB expr up 1.5.
CCOc1ccc(C(=O)NCCc2ccccc2)cc1 was read as APP 5UTR inh -123, FLuc act counter 0.3, FLuc inhib CS 73*, APP 5'UTR act 123, STAT1 activator 96 and NF-kB expr up 3.6*.
`Fc1ccccc1N1CCN(c2nnnn2-c2ccccc2)CC1` gave APP 5UTR inh 7, FLuc act counter 1, FLuc inhib CS -2, APP 5'UTR act -7, STAT1 activator 98 and NF-kB expr up 1.4.
For O=C(OCn1ncc(Br)c(Br)c1=O)c1c(F)cccc1F the results were APP 5UTR inh 96*, FLuc act counter 1, FLuc inhib CS 0, APP 5'UTR act -95, STAT1 activator 107 and NF-kB expr up 0.13.
Screening COc1cccc(/C(N)=N/OC(=O)Cc2ccccc2[N+](=O)[O-])c1 returned APP 5UTR inh -13, FLuc act counter 1, FLuc inhib CS -1, APP 5'UTR act 13, STAT1 activator 130* and NF-kB expr up 1.5.
NC(=O)COC(=O)c1ccccc1OCc1ccccc1Cl was read as APP 5UTR inh -9, FLuc act counter 1, FLuc inhib CS -1, APP 5'UTR act 9, STAT1 activator 99 and NF-kB expr up 1.1.
`C=CCn1c(SCc2nc3ccccc3c(=O)[nH]2)nnc1-c1cc2cc(Cl)ccc2o1` gave APP 5UTR inh 7, FLuc act counter 0.9, FLuc inhib CS 6, APP 5'UTR act -7, STAT1 activator 102 and NF-kB expr up 1.2.
`Cc1c(N=NC2=C(O)CC(C)(C)CC2=O)c(=O)n(-c2ccccc2)n1C` gave APP 5UTR inh 8, FLuc act counter 1, FLuc inhib CS -3, APP 5'UTR act -8, STAT1 activator 98 and NF-kB expr up 1.3.
Cc1ccsc1/C=N\NC(=O)c1n[nH]c2c1CCC2 was read as APP 5UTR inh -26, FLuc act counter 0.3, FLuc inhib CS 71*, APP 5'UTR act 26, STAT1 activator 121 and NF-kB expr up 4.8*.
For Cc1ccc(C(=O)OCC(=O)N2CCc3ccccc32)cc1 the results were APP 5UTR inh -9, FLuc act counter 0.7, FLuc inhib CS 31, APP 5'UTR act 9, STAT1 activator 129* and NF-kB expr up 2.3.
`CCOc1ccccc1-n1c(=S)sc2c(=O)n(-c3ccccc3)c(=S)[nH]c21` gave APP 5UTR inh -13, FLuc act counter 1, FLuc inhib CS -2, APP 5'UTR act 13, STAT1 activator 97 and NF-kB expr up 1.5.

High-throughput results: PubChem, several laboratories
